Positions count from the first letter of the chain named. Numbered stars: 1 amine (or outer) side, 2 acyl side, 3 side chain; on linkers, the order of the positions; unused ones are H or OH. Bridge positions count the residues as written; N and C are the ends. Square brackets hold non-standard residues; d marks the D form. Peptide text beside a SMILES is read from it. X1 = CC(=O)NC(C(=O)OC(C(C)C)C(N[*:1])C(=O)[*:2])C(O)C(C)C; PhLac = O=C(O)[CH](O)Cc1ccccc1; NMeT = CN[CH](C(=O)O)[CH](C)O; NMeA = CN[CH](C)C(=O)O; NMeDha = C=C(NC)C(=O)O
Experiments:
pancreatic acinar cells [1] = test: Ca2+ imaging in freshly isolated pancreatic acinar cells; assay type: cell-based, mouse
GPBAR1 = biological target: T1, GPBAR1 (Homo sapiens, UniProt Q8TDU6); test: CRE luciferase reporter assay; assay type: cell-based
T1 sequence (Q8TDU6 1-330): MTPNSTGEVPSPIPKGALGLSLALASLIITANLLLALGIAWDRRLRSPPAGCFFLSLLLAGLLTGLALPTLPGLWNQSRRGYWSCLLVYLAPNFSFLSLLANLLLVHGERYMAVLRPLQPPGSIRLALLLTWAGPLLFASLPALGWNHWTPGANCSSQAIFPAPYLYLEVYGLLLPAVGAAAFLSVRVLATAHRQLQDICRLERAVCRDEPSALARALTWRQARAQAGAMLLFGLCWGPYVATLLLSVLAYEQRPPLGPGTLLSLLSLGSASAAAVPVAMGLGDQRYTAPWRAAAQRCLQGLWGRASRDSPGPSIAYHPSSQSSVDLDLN

[2] = test system: mock-transfected HEK293T cells; test: Ca2+ response of mock-transfected HEK293T cells; assay type: cell-based, human; conditions: 200 μM
Method in brief: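 Sham-transfected HEK293T cells loaded with Fluo-8 AM (2 μg/ml) in recording buffer for 25 min at room temperature, then 5 min in recording buffer. FLIPR read at room temperature every 1 s; 200 μM test compound or Zn2+ dispensed at 30 s, followed by 150 s recording.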

GHSR = GHSR (Homo sapiens, UniProt Q92847); test: FLIPR Ca2+ assay, GHSR expressed in HEK293T-Gα15-GCaMP6s cells; assay type: cell-based; conditions: for GHSR activation: 200 μM BAs; for Maximal efficacy at GHSR: normalized to 1 μM ghrelin
mouse GPR39 = biological target: T2, mouse GPR39 (Mus musculus, UniProt Q5U431); test: FLIPR Ca2+ assay in HEK293T cells stably expressing mouse GPR39; assay type: cell-based; conditions: for GPR39 activation, presence or absence of 4 μM Zn2+: with or without 4 μM Zn2+
T2 sequence (Q5U431 1-456): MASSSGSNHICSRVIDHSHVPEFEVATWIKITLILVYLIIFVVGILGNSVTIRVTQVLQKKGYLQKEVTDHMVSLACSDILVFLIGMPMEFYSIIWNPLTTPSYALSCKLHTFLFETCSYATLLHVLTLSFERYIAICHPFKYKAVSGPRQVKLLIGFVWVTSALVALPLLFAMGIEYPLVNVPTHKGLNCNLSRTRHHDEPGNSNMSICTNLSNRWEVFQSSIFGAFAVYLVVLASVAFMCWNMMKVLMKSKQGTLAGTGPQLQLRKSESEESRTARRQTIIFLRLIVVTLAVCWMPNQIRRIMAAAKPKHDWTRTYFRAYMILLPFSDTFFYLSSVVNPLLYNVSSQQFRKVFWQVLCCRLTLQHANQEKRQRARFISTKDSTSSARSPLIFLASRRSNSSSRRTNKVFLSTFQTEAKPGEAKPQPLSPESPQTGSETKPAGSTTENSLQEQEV

[3] = test system: zebrafish (Danio rerio) GPR39 (zfGPR39); test: FLIPR Ca2+ assay, HEK293T cells expressing zebrafish GPR39; assay type: cell-based
Method in brief: (§1)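 HEK293T cells expressing mouse GPR39 H17A/H19A mutant or zebrafish GPR39, Fluo-8-loaded, read by FLIPR at room temperature (addition at 30 s, 150 s recording). Where Zn2+ used, cells preincubated with 4 μM Zn2+ in recording buffer for 5 min and it was kept with all compound concentrations. Responses normalized to 200 μM LCAS; n = 3 or 4.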

pancreatic acinar cells [4] = test: Amylase release from isolated pancreatic acini; assay type: cell-based, mouse; conditions: 500 μM LCAS, 500 μM TLCAS, 1 nM caerulein
Method in brief: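 Mouse acini (WT, Gpr39−/−, Gpbar1−/−) isolated and held as for the LDH assay, then exposed to test compound at 37°C for 30 min. Amylase activity measured in supernatant. Vehicle leakage subtracted as basal; net release expressed as % of total activity (0.5% Triton X-100 lysate). One-way ANOVA with Tukey posttest versus WT.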

pancreatic acinar cells [5] = test: Acinar cell injury: PI uptake, LDH leakage, blebbing; assay type: cell-based, mouse; conditions: 4 hours
Method in brief: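 Mouse acini (WT, Gpr39−/−, Gpbar1−/−) digested with 1 mg/ml collagenase IV, collected on 150-μm nylon cloth, and suspended in Hepes-buffered DMEM/F12 with 1 mg/ml BSA. Exposed to test compound at 37°C for 4 h. LDH in supernatant measured by kit, expressed as % of total LDH (0.5% Triton X-100 lysate). PI uptake: acini resuspended in 2 μg/ml PI, fluorescence ex 536/em 617 nm, normalized to vehicle.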

GPR39 [6] = conditions: cited from earlier work
G. Gallus GPR39 = test: FLIPR Ca2+ assay, HEK293T cells expressing chicken GPR39; assay type: cell-based, chicken (Gallus Gallus)
G. japonicus GPR39 = test: FLIPR Ca2+ assay, HEK293T cells expressing gecko GPR39; assay type: cell-based, gecko (Gekko japonicus)
H17A/H19A mutant GPR39 = biological target: T3, H17A/H19A mutant GPR39 (Mus musculus, UniProt Q5U431, H17A/H19A); test: FLIPR Ca2+ assay, HEK293T cells expressing GPR39 H17A/H19A mutant; assay type: cell-based
T3 sequence (Q5U431 1-456 H17A/H19A): T2 sequence (Q5U431 1-456) with H17A, H19A
Method in brief: as §1

GPR39 [7] = biological target: T4, GPR39 (Homo sapiens, UniProt O43194); assay type: cell-based; conditions: 200 μM
T4 sequence (O43194 1-453): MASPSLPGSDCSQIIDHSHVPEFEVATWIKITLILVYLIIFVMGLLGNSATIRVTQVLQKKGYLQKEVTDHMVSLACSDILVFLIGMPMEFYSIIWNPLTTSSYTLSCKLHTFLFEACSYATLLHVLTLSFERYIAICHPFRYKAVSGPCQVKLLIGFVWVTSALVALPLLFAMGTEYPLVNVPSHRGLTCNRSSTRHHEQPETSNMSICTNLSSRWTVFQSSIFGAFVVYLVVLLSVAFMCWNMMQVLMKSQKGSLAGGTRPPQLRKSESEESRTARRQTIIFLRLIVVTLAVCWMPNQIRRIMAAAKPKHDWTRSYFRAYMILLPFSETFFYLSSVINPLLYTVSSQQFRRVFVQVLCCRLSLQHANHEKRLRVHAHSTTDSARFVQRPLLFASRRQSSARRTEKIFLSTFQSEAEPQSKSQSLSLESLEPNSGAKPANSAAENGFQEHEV
Method in brief: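 HEK293T cells stably expressing Gα15 and GCaMP6s, on poly-D-lysine-coated plates, transiently transfected with human GPCR cDNAs. Test compound added by pipette at 200 μM; intracellular Ca2+ imaged by confocal microscopy.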

X. laevis GPR39 = test: FLIPR Ca2+ assay, HEK293T cells expressing frog GPR39; assay type: cell-based, frog (Xenopus laevis)
[8] = WT mice, LCAS 500 μM, TLCAS 500 μM, caerulein 100 nM

GHSR, sequence (Q92847 whole entry): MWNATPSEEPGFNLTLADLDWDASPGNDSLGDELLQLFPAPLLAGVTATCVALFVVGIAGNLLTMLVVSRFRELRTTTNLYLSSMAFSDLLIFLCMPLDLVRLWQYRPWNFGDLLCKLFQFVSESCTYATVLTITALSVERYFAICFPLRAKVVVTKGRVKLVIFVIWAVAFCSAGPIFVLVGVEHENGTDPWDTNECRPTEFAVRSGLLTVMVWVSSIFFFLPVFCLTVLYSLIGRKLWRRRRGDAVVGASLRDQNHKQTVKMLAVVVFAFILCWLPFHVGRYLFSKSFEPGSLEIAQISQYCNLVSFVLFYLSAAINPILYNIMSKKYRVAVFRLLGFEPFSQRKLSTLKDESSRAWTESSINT

## CC[C@H]1[C@@H](O)[C@@H]2[C@H](C[C@H](O)[C@]3(C)[C@@H]([C@H](C)C[C@H](C)C(=O)O)CC[C@@H]23)[C@@]2(C)CC[C@@H](O)C[C@@H]12 [INT-777]
Pancreatic acinar cells [1]
  Ca2+ elevation in acinar cells by GPBAR1 ligands and agonist: not observed

## C[C@H](CCC(=O)O)[C@H]1CC[C@H]2[C@@H]3CC[C@@H]4C[C@H](O)CC[C@]4(C)[C@H]3C[C@H](O)[C@]12C [DCA, deoxycholic acid]
GPBAR1
  GPBAR1 activation: potent agonists
[2]
  Ca2+ elevation in mock-transfected cells: nonspecific Ca^2+ elevations
GHSR; 10 μM BA
  Effect on GHSR activation by ghrelin: did not potentiate or attenuate
GHSR
  GHSR activation: activated
  Maximal efficacy at GHSR: comparable to ghrelin

## C[C@H](CCC(=O)O)[C@H]1CC[C@H]2[C@@H]3[C@H](O)C[C@@H]4C[C@H](O)CC[C@]4(C)[C@H]3CC[C@]12C [CDCA, chenodeoxycholic acid]
[2]
  Ca2+ elevation in mock-transfected cells: nonspecific Ca^2+ elevations
GHSR
  GHSR activation: activated
  Maximal efficacy at GHSR: comparable to ghrelin

## CC(C)CCC[C@@H](C)[C@H]1CC[C@H]2[C@@H]3CC=C4C[C@@H](OS(=O)(=O)O)CC[C@]4(C)[C@H]3CC[C@]12C [cholesterol-S, cholesterol 3-sulfate]
Mouse GPR39
  GPR39 activation, presence or absence of 4 μM Zn2+: could not activate GPR39

## C=C1C(=O)NC(C)C(=O)N(C)C(C)C(=O)NC(C(OC(=O)C(NC(C)=O)C(O)C(C)C)C(C)C)C(=O)N(C)C(C(C)OC)C(=O)OC(C)C(NC(C)=O)C(=O)OC(Cc2ccccc2)C(=O)N1C (stereo not drawn) [YM254890] (Ac-T[PhLac][NMeDha]A[NMeA][X1][NMeT](Me); ester 1-C; configuration not given here)
Pancreatic acinar cells [1]; 10 μM YM254890 for 10 min, 500 μM TLCAS
  Effect on Ca2+ elevation induced by TLCAS in acinar cells: eliminated

## C[C@H](CCC(=O)O)[C@H]1CC[C@H]2[C@@H]3[C@@H](O)C[C@@H]4C[C@H](O)CC[C@]4(C)[C@H]3CC[C@]12C [UDCA, ursodeoxycholic acid]
GHSR; 10 μM BA
  Effect on GHSR activation by ghrelin: did not potentiate or attenuate
GHSR
  GHSR activation: activated
  Maximal efficacy at GHSR: comparable to ghrelin

## 5b-cholestanpentol
[3]
  zfGPR39 activation: minimal effects
Mouse GPR39
  GPR39 activation, presence or absence of 4 μM Zn2+: robustly activated

## Caerulein
Pancreatic acinar cells [4]
  Effect of deleting Gpbar1 on induced amylase discharge: did not alter
Pancreatic acinar cells [5]; Gpr39 knockout
  Effect of Gpr39 knockout on induced PI uptake and LDH leakage: did not affect
Pancreatic acinar cells [5]; [8]
  LDH release from isolated acinar cells: increased LDH release
  PI uptake into isolated acinar cells: increased PI uptake

## CCCCC[C@H](O)/C=C/C=C\C/C=C\C/C=C\CCCC(=O)O [15(S)-HETE, 15S-hydroxy-5Z,8Z,11Z,13E-eicosatetraenoic acid]
GPR39 [6]
  GPR39 activation (report): GPR39 activation

## C[C@H](CCC(=O)O)[C@H]1CC[C@H]2[C@@H]3CC[C@@H]4C[C@H](O)CC[C@]4(C)[C@H]3CC[C@]12C [LCA, lithocholic acid]
Mouse GPR39; 4 μM BA
  Enhancement of GPR39 activation by Zn2+: enhanced
GHSR; 1 μM LCA
  Effect on GHSR activation by ghrelin: no effect
GHSR; 10 μM BA
  Effect on GHSR activation by ghrelin: attenuated the effect of ghrelin
GHSR
  GHSR activation: activated
  Maximal efficacy at GHSR: lower efficacy
GHSR; compared with UDCA, DCA, and CDCA
  Sensitivity at GHSR: relatively higher sensitivity

## CC(C)CCC[C@@H](C)[C@H]1CC[C@H]2[C@@H]3CC=C4C[C@@H](O)CC[C@]4(C)[C@H]3CC[C@]12C [cholesterol]
Mouse GPR39
  GPR39 activation, presence or absence of 4 μM Zn2+: could not activate GPR39

## COc1ccc(Cn2c(CCc3ccccc3)nnc2[C@@H](Cc2c[nH]c3ccccc23)NC(=O)CN)cc1 [JMV-2959, JMV2959]
GHSR; 10 μM JMV2959, LCA 200 μM
  Effect on Ca2+ mobilization induced by LCA in GHSR-expressing cells: moderately but not fully inhibited

## CCCCCC1OC1C/C=C\C/C=C\C/C=C\CCCC(=O)O (racemic) [14(15)-EET, (±)14(15)-epoxy-5Z,8Z,11Z-eicosatrienoic acid]
GPR39 [6]
  GPR39 blockade (report): blocked

## [Zn+2] [Zn^2+]
G. Gallus GPR39
  Response of chicken GPR39: strong dose-dependent responses
[3]
  zfGPR39 activation: little response
[2]
  Ca2+ response of mock-transfected HEK293T cells: responded to neither
G. japonicus GPR39
  Response of gecko GPR39: strong dose-dependent responses
Mouse GPR39
  Zn2+ concentration that notably shifts GPR39 activation by LCAS: above 1 μM
Mouse GPR39; 4 μM Zn2+, leftward shift of the dose-response curve
  Effect of Zn2+ on GPR39-mediated calcium response to TLCAS: potentiated
H17A/H19A mutant GPR39
  Effect of H17A/H19A mutations on Zn2+-induced Ca2+ elevation: abolished
GPR39 [7]
  Ca2+ response of GPR39-transfected HEK293T cells: exhibited Ca^2+ responses
X. laevis GPR39
  Response of frog GPR39: strong dose-dependent responses

Reference: article PMC10836733 (Science Advances, 2024)
